Laboratory results taken from the EternaBench riboswitch data.

Test system: MS2 coat protein
Experiment: apparent Kd, MS2 coat protein; higher = weaker binding; RNA-MaP array; theophylline 2 mM where present
Outline: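 Green signal was scaled to red-channel RNA signal and control-cluster median Fmax, and the apparent Kd was taken as the median of filtered per-cluster binding-curve fits. The binding series used SNAP-549-labelled MS2 coat protein from 0.7 or 1.5 nM, doubling to 3 µM, on designs transcribed by stalled E. coli RNA polymerase on Illumina sequencing-chip clusters. Each series ran without and then with constant ligand in 100 mM Tris-HCl pH 7.5, 80 mM KCl, 4 mM MgCl2, BSA, DTT, yeast tRNA and Tween-20.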

[1] = designed as: ON switch for theophylline, no ligand
[2] = ligand present: theophylline, designed as: ON switch for theophylline
[3] = designed as: OFF switch for theophylline, no ligand
[4] = ligand present: theophylline, designed as: OFF switch for theophylline

Sequence	apparent Kd [1] [nM]	apparent Kd [2] [nM]	apparent Kd [3] [nM]	apparent Kd [4] [nM]
UGUACAUGAGGAUCACCCAUGUUACGCGAUACCAGACAUGAGAGUGUCCCUUGGCAGCGUGGAGCUGAUACGGCGGGAAGCCGGA	43.7	39.5	–	–
ACACAUGAGGAUCACCCAUGUCCAAUAGAUACCAGUGAUACGGUGCACCCUUGGCAGCUGUUGCUGAGUGAUGGUUCCCUCGGAA	125	164	–	–
ACAUCCAGAUUAAUCGUGGGCAUACUCGAUACCAGUAUUUUAAUCUACCCUUGGCAGCGACAUGAGGAUCACCCAUGUGCGAUGA	–	–	12.8	21.1
AUCGUACCUGAGGAUACCAGCAUGUGAUCAUAACAUGAGGAUCACCCAUGUAAUCAGUGAUGCCCUUGGCAGCUUGGUCGGUACA	51.6	26.4	–	–
ACGUCCGGAUUGAUCGUGGGCAUGGUCGAUACCAGUAUUUUAAUCUACCCUUGGCAGCGACAUGAGGAUCACCCAUGUGCGAUGA	–	–	16.9	42.6
AAACAUUGCUCAGAUACCAGACAUGAGGAUCACCCAUGUACCAAGGUAACCGAAAGGCAUGUCCCUUGGCAGCUGAGCAAUGAAA	–	–	13.7	240
AACAUGAGGAUCACCCAUGUAAUAUGGGAUACCAGAGACGAAAGUCUCCCUUGGCAGCCCAAGCUGCUCCAUACGAAAGUAUGGU	65.2	18	–	–
GGCGGACUUAUAGAUACCAGCACAUGAGGAUCACCCAUGUAUGGUCGCACCUCAGUCCUGUGCCCUUGGCAGCUAUAAUAGAUUU	–	–	19.7	115
UUGGUACGACAGCUCAUAUAAGCAUGUGAUACCAGACUGGAAACAGUCCCUUGGCAGCACUUUACAUGAGGAUCACCCAUGUCGG	–	–	221	191
GACAUGAGGAUCACCCAUGUAUUGGGUGAUACCAGCCUGAAUCAUGGCCCUUGGCAGCACCGCGCUAACUUUAUGUUUGCGAACC	49.7	160	–	–
GGUAUUGGAACAGAUACCAGUAUCUGUUGAUCCUACAUGAGGAUCACCCAUGUUAGAAAGUACCCUUGGCAGCUGUAAUAAUGCC	–	–	48.1	81.6
AGCGACAUGCGUGAUACCAGCUACAUGAGGAUCACCCAUGUAAGUAGGAAACUACUGUGUAGCCCUUGGCAGCACAAUGCAUGUC	–	–	19.8	43.5
AGACAUGUAGGAUAAUUGACUAUUACAGAUACCAGACUGUCUAAUGUCCCUUGGCAGCUGCAUUACAUGAGGAUCACCCAUGUUA	–	–	22.6	20.2
GGUCUGAAAACCGAUCAAAGAUCGGAAGAUACCAGAGGGUGAUCCCUCCCUUGGCAGCUUCACAUGAGGAUCACCCAUGUAGACC	192	151	–	–
GUGGAGACAUGAGAUACCAGUCUCUUUAACAUGAGGAUCACCCAUGUAAUGCUCCUCGGAGACCCUUGGCAGCUCAGUAUGAUGA	–	–	39.9	157
ACAUGAAGAACAGCGGUGGGCGCGCUCGAUACCAGUAUUUUAACCUACCCUUGGCAGCGACAUGAGGAUCACCCAUGUGAGAUGA	–	–	17.3	26.9
GCAAUACAUGAGGAUCACCCAUGUGCAGAUACCAGAGGUGUAUGCCUCCCUUGGCAGCUGCGACGCUCUGGCAUCUUGUGGGAUG	51.8	48.8	–	–
AACAUGAGGAUCACCCAUGUUUUAUGGGAUACCAGAGACGAAAGUCUCCCUUGGCAGCCCAAGCUGCUCCAUACGAAAGUAUGGU	14.3	14	–	–
UCGUGUAUAUCGGAUACCAGUGAAAUCGAUACAUGAGGAUCACCCAUGUGAGAGGAUGUACACCCUUGGCAGCUGUAUAUAUCUA	32.8	14.7	–	–
ACACACAUGAGGAUCACCCAUGUAAUAGAUACCAGUGACGCGGUGCACCCUUGGCAGCUGCUGCUGAGUGAUGGUUCCCUCGGAA	–	–	21.1	34.7
GGUGGCUGGAUCGAUACCAGCCACCACCGAUAGACCACAUGAGGAUCACCCAUGUUGGGUGGCCCUUGGCAGCGGUCCGGCUGCC	278	1290	–	–
UUCUACAUGAGGAUCACCCAUGUAAACGAUACCAGACGAGUAUUAGUCCCUUGGCAGCGUAGAGUGUCGUUUAUAGUAGGAUACC	22.7	–	–	–
ACAUGAGGAUCACCCAUGUUCCUCGCCGAUACCAGUGAAGAAGAACGCCCUUGGCAGCGGAAAGAAUAUAUUGGAGAUGAUAUAU	–	–	219	316
UCUUACUUGGUAGAUACCAGCGUGUUAUCUUUCUUUUGACAUGAGGAUCACCCAUGUAUAUGCCCUUGGCAGCUGCGUAGUGUGU	33.7	32.5	–	–
AAAUAGGUAGGAGAUACCAGAUACGUUAACAUGAGGAUCACCCAUGUGUAUGCACUUAGUGUCCCUUGGCAGCUCGAGGAUCUGG	30.7	35.3	–	–
AUCAUGUAAUCAGAUACCAGACAUCUUUUAAUACAUAUUACAUGAGGAUCACCCAUGUUGGUCCCUUGGCAGCUGAAAUAUUUUU	197	86.8	–	–
CGCAACCCUAAGGGAUUGUGGUUAUUAGAUACCAGUAUGAUGCAAUACCCUUGGCAGCUAAUACAUGAGGAUCACCCAUGUUGCG	–	–	–	59.5
